Experimental data: ChEMBL document CHEMBL3352008, “Dualsteric muscarinic antagonists--orthosteric binding pose controls allosteric subtype selectivity” (J Med Chem, 2014)
Residue numbers refer to the chain shown, from its start. The source made the active and inactive calls. The calls are words filed in the database; no cut-off is given here.

What was measured:
Format in all cases: cell-based
[1] = target: T1, Muscarinic acetylcholine receptor M2 (Homo sapiens, UniProt P08172); experiment: (§1) Displacement of [3H]-NMS from wild-type human muscarinic M2 receptor expressed in Flp-In-CHO cells by liquid scintillation counting
T1 sequence (P08172 whole entry): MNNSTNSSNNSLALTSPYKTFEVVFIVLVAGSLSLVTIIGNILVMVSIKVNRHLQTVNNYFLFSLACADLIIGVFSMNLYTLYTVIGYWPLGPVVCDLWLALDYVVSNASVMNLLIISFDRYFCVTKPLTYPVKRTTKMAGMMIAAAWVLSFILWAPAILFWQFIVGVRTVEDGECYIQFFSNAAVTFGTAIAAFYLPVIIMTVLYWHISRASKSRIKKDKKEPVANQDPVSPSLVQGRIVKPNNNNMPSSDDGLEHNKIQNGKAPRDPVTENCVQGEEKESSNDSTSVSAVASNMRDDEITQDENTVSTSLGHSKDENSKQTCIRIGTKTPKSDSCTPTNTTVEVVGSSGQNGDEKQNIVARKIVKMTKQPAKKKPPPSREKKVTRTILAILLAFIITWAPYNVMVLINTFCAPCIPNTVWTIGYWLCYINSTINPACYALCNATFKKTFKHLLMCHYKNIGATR
How it was run: (§2)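 Separated by rapid filtration, counted by liquid scintillation. Means ± SEM of 3−4 independent experiments in triplicate; unpaired two-tailed t test versus wild type.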

[2] = target: Muscarinic acetylcholine receptor M2 (Homo sapiens, UniProt P08172, Y104A); experiment: (§3) Displacement of [3H]-NMS from human muscarinic M2 Y104A mutant expressed in Flp-In-CHO cells by liquid scintillation counting
Chain of Muscarinic acetylcholine receptor M2 (Homo sapiens, UniProt P08172, Y104A) (P08172 whole entry Y104A): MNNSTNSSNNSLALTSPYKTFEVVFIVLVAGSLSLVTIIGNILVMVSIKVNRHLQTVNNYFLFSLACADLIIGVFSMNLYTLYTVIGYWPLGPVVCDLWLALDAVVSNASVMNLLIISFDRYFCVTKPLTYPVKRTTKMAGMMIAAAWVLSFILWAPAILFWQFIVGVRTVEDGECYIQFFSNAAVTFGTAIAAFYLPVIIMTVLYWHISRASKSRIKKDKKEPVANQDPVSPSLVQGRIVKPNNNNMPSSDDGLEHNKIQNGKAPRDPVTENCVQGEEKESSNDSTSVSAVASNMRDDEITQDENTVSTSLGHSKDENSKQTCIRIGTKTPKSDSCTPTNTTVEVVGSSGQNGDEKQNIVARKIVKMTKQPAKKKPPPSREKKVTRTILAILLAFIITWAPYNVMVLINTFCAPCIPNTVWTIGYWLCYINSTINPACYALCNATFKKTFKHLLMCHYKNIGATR
How it was run: (§4)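 Bound separated either by rapid filtration or, in some cases, by centrifugation at 21000g, 15 °C, 20 min. Pellet washed once, resuspended, counted by liquid scintillation. Triplicate determinations.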

[3] = target: Muscarinic acetylcholine receptor M2 (Homo sapiens, UniProt P08172, W422A); experiment: Displacement of [3H]-NMS from human muscarinic M2 W422A mutant expressed in Flp-In-CHO cells by liquid scintillation counting; how it was run: as §2
Chain of Muscarinic acetylcholine receptor M2 (Homo sapiens, UniProt P08172, W422A) (P08172 whole entry W422A): as the sequence (P08172 whole entry Y104A) above, with A104Y, W422A counted along it

[4] = target: T2, Muscarinic acetylcholine receptor M5 (Homo sapiens, UniProt P08912); experiment: (§5) Displacement of [3H]-NMS from wild-type human muscarinic M5 receptor expressed in CHO-K1 cells by liquid scintillation counting; how it was run: as §2
T2 sequence (P08912 whole entry): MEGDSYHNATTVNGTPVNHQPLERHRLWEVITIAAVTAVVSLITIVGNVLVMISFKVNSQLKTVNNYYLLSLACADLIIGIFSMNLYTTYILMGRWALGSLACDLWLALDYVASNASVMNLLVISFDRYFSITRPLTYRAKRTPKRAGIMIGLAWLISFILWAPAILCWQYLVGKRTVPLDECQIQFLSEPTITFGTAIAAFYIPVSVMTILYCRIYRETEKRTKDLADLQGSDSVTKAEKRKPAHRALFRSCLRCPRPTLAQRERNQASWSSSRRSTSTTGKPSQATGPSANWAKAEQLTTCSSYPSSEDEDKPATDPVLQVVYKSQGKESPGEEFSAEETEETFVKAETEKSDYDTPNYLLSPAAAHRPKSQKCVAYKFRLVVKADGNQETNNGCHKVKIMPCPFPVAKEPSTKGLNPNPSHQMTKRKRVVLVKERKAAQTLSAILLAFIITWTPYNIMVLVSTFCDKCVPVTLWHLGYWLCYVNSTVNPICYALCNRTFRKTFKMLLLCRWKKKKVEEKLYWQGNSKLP

[5] = target: T3, Muscarinic acetylcholine receptor M2 (Homo sapiens) (UniProt P08172); experiment: as §1; how it was run: as §2
T3 sequence (whole entry): T1 sequence (P08172 whole entry)

[6] = test system: T4, Muscarinic acetylcholine receptor M2 (Homo sapiens), P08172 [Y104A]; experiment: as §3; how it was run: as §4
T4 sequence (whole entry): T1 sequence (P08172 whole entry) with Y104A

[7] = test system: T5, Muscarinic acetylcholine receptor M2 (Homo sapiens), P08172 [Y177Q,T423H]; experiment: (§6) Displacement of [3H]-NMS from human muscarinic M2 Y177Q/T423H mutant expressed in Flp-In-CHO cells by liquid scintillation counting; how it was run: as §2
T5 sequence (whole entry): T1 sequence (P08172 whole entry) with Y177Q, T423H

[8] = target: T6, Muscarinic acetylcholine receptor M5 (Homo sapiens) (UniProt P08912); experiment: as §5; how it was run: as §2
T6 sequence (whole entry): T2 sequence (P08912 whole entry)

[9] = test system: T7, Muscarinic acetylcholine receptor M2 (Homo sapiens), P08172 [Y177Q]; experiment: (§7) Displacement of [3H]-NMS from human muscarinic M2 Y177Q mutant expressed in Flp-In-CHO cells by liquid scintillation counting; how it was run: as §2
T7 sequence (whole entry): T1 sequence (P08172 whole entry) with Y177Q

[10] = target: T3, Muscarinic acetylcholine receptor M2 (Homo sapiens); experiment: Antagonist activity at wild-type human muscarinic M2 receptor expressed in Flp-In-CHO cells assessed as inhibition of acetylcholine-induced effect at 0.01 to 100 uM by time-course assay
How it was run: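 Label-free dynamic mass redistribution (Epic reader) in Flp-In-CHO cells stably expressing hM2, seeded at 12500 cells/well and grown 20 h at 37 °C to confluence. Cells washed and rested 2 h at 28 °C in HBSS with 20 mM HEPES, pH 7.0. DMR signal induced by a maximally effective acetylcholine concentration, antagonist then added and response followed over time. Representative experiment, n = 4, repeated at least twice on separate days.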

[11] = target: Muscarinic acetylcholine receptor M2 (Homo sapiens, UniProt P08172, T423H/Y177Q); experiment: as §6; how it was run: as §2
Chain of Muscarinic acetylcholine receptor M2 (Homo sapiens, UniProt P08172, T423H/Y177Q) (P08172 whole entry Y177Q/T423H): as the sequence (P08172 whole entry Y104A) above, with A104Y, Y177Q, T423H counted along it

[12] = target: Muscarinic acetylcholine receptor M2 (Homo sapiens, UniProt P08172, Y177Q); experiment: as §7; how it was run: as §2
Chain of Muscarinic acetylcholine receptor M2 (Homo sapiens, UniProt P08172, Y177Q) (P08172 whole entry Y177Q): as the sequence (P08172 whole entry Y104A) above, with A104Y, Y177Q counted along it

[13] = target: T3, Muscarinic acetylcholine receptor M2 (Homo sapiens); experiment: Antagonist activity at wild-type human muscarinic M2 receptor expressed in Flp-In-CHO cells assessed as inhibition of acetylcholine-induced effect at 0.1 to 100 uM by time-course assay
How it was run: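 DMR (label-free optical) in Flp-In-CHO cells stably expressing hM2, seeded 12500 cells/well, grown 20 h at 37 °C. Washed, rested 2 h at 28 °C in HBSS + 20 mM HEPES pH 7.0. Acetylcholine at maximally effective concentration, then antagonist; responses monitored 1 h. Representative experiment, n = 4, repeated at least twice on separate days.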

[14] = target: T3, Muscarinic acetylcholine receptor M2 (Homo sapiens); experiment: Antagonist activity at wild-type human muscarinic M2 receptor expressed in Flp-In-CHO cells assessed as inhibition of acetylcholine-induced effect at 100 uM in absence of atropine by time-course assay

| SMILES | Ki [1] [nM] | Ki [2] [nM] | Ki [3] [nM] | Ki [4] [nM] | Ki [11] [nM] | Ki [12] [nM] | other results |
| --- | --- | --- | --- | --- | --- | --- | --- |
| C[N+](C)(C)CCCCCC[N+]1(C)[C@@H]2C[C@H](OC(=O)[C@H](CO)c3ccccc3)C[C@H]1[C@@H]1O[C@@H]12 (stereo not given in full) | 47.9 | 309 | 40.7 | 20.9 | – | – | – |
| C[N+](C)(CCCCCC[N+](C)(C)CCCN1C(=O)c2ccccc2C1=O)CCCN1C(=O)c2ccccc2C1=O | – | – | – | – | – | – | pKA [5]: 6.55; pKA [6]: 6.59; pKA [7]: 5.47; pKA [8]: 4.37 |
| CC(C)(CN1C(=O)c2cccc3cccc(c23)C1=O)C[N+](C)(C)CCCCCC[N+](C)(C)CCCN1C(=O)c2ccccc2C1=O | – | – | – | – | – | – | pKA [5]: 7.7; pKA [6]: 7.64; pKA [9]: 6.23; pKA [7]: 5.82; pKA [8]: 5.05; inhibition [10]: Active |
| CN(C)CC#CCOC1=NOCC1 | 100 | – | – | – | – | – | – |
| CC(C)(CN1C(=O)c2cccc3cccc(c23)C1=O)C[N+](C)(C)CCCCCC[N+](C)(C)CC#CCOC1=NOCC1 | 11.5 | 14.5 | 19.5 | – | 26.9 | – | – |
| CC(C)(CN1C(=O)c2cccc3cccc(c23)C1=O)C[N+](C)(C)CCCCCC[N+]1(C)[C@@H]2CC[C@@H]1CC(OC(=O)C(CO)c1ccccc1)C2 (relative stereo) | 2.82 | 61.7 | 21.4 | 19.5 | 2.82 | 8.51 | inhibition [13]: Active; inhibition [14]: inactive |
| CN1[C@@H]2CC[C@H]1CC(OC(=O)[C@H](CO)c1ccccc1)C2 (stereo not given in full) | – | – | – | – | – | – | inhibition [10]: Active |
| C[N+](C)(C)CCCCCC[N+]1(C)[C@@H]2CC[C@@H]1CC(OC(=O)C(CO)c1ccccc1)C2 (relative stereo) | 16.2 | 151 | 55 | 87.1 | 18.2 | 18.6 | – |
| CC(C)(CN1C(=O)c2cccc3cccc(c23)C1=O)C[N+](C)(C)CCCCCC[N+]1(C)[C@@H]2C[C@H](OC(=O)[C@H](CO)c3ccccc3)C[C@H]1[C@@H]1O[C@@H]12 (stereo not given in full) | 6.17 | 132 | 6.46 | 5.5 | 3.31 | 8.91 | – |
| C[N+](C)(C)CC#CCOC1=NOCC1 | 2.51 | 257 | 10 | 120 | 2.19 | 8.71 | – |
| C[N+](C)(C)CCCCCC[N+](C)(C)CC#CCOC1=NOCC1 | – | 1290 | 275 | 3980 | 64.6 | 91.2 | – |
| C[N+](C)(CCCCCC[N+]1(C)[C@@H]2C[C@H](OC(=O)[C@H](CO)c3ccccc3)C[C@H]1[C@@H]1O[C@@H]12)CCCN1C(=O)c2ccccc2C1=O (stereo not given in full) | 8.13 | 50.1 | 6.92 | 17 | 7.08 | 7.08 | – |
| C[N+](C)(CC#CCOC1=NOCC1)CCCCCC[N+](C)(C)CCCN1C(=O)c2ccccc2C1=O | 91.2 | 204 | 75.9 | 30200 | 200 | 275 | – |
| C[N+]1(C)[C@@H]2CC[C@@H]1CC(OC(=O)C(CO)c1ccccc1)C2 (stereo not given in full) | 1.82 | 11 | – | – | – | – | – |
